# Experimental data published in the M2OR odorant receptor database.
# Assays:
# Conditions in all cases: stereoisomer not certain
# [1] = test system: O10H2
# In short: (§1)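 Each entry records the cell line, G-protein, co-transfected protein and tags used. Methods varied with the source, often transient luciferase assays in mammalian cell lines. A receptor–molecule pair is called responsive (active) if the original authors judged its signal statistically different from baseline and non-responsive (inactive) otherwise.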
# [2] = test system: O10G7 I28V
# In short: as §1
# [3] = test system: O10H3 R54H
# In short: as §1
# [4] = test system: O10H4 I50V
# In short: as §1
# [5] = test system: O10H5 S268Y
# In short: as §1
# [6] = test system: O10J1 M62I I103M
# In short: as §1
# [7] = test system: O10J1 M62I
# In short: as §1
# [8] = test system: O10J3 Q235R E319G
# In short: as §1
# [9] = test system: O10P1 R195K
# In short: as §1
# [10] = test system: O10Q1 E12D
# In short: as §1
# Sequence of O10H2 (as listed by the source): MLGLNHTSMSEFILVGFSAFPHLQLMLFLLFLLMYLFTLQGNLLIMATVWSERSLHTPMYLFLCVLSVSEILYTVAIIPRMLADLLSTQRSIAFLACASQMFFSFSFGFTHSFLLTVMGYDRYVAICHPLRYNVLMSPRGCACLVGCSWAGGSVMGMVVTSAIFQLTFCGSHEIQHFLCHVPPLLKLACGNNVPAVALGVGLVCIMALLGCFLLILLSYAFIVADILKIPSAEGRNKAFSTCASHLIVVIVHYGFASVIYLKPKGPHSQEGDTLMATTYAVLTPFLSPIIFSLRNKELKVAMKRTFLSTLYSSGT
# Sequence of O10H5 S268Y (as listed by the source, stated change not applied): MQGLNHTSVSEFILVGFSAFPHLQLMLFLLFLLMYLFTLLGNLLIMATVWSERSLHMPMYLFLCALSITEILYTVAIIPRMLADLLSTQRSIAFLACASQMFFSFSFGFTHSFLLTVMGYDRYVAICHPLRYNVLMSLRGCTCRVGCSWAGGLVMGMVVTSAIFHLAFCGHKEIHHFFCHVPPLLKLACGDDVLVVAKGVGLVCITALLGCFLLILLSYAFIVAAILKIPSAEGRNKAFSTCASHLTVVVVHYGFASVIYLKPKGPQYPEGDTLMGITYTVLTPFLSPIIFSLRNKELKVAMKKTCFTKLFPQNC
# Sequence of O10P1 R195K (as listed by the source, stated change not applied): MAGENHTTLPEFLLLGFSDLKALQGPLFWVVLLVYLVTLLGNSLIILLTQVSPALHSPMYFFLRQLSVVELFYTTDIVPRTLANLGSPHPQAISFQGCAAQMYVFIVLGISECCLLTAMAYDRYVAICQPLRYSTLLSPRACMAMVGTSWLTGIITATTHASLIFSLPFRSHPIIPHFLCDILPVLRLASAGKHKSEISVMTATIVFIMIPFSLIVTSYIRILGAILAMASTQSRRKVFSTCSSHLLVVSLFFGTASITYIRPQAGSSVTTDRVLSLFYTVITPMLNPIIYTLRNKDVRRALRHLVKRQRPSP
# Sequence of O10H3 R54H (as listed by the source, stated change not applied): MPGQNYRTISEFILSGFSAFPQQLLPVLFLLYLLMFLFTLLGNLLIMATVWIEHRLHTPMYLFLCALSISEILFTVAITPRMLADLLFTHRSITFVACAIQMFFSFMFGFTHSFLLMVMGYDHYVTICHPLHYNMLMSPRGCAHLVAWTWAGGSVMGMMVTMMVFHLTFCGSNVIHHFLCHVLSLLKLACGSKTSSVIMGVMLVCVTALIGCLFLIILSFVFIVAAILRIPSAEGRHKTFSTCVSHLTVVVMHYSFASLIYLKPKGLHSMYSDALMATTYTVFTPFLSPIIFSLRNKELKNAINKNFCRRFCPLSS
# Sequence of O10H4 I50V (as listed by the source, stated change not applied): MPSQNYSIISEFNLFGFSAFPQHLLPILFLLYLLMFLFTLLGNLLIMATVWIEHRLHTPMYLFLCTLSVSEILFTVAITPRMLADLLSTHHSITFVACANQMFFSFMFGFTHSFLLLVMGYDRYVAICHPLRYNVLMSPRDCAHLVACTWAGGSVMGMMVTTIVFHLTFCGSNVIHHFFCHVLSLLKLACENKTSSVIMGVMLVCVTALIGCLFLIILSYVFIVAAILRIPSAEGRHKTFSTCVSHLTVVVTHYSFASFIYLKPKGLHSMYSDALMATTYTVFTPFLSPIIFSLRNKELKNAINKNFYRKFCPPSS
# Sequence of O10J1 M62I (as listed by the source, stated change not applied): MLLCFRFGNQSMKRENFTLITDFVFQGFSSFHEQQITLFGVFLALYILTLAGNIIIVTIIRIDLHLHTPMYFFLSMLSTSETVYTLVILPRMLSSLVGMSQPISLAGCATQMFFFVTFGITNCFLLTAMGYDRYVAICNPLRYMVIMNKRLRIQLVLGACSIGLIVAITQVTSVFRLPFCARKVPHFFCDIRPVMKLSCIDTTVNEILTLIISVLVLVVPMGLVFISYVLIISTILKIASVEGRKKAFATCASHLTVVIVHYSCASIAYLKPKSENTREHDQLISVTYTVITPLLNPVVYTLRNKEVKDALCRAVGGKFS
# Sequence of O10Q1 E12D (as listed by the source, stated change not applied): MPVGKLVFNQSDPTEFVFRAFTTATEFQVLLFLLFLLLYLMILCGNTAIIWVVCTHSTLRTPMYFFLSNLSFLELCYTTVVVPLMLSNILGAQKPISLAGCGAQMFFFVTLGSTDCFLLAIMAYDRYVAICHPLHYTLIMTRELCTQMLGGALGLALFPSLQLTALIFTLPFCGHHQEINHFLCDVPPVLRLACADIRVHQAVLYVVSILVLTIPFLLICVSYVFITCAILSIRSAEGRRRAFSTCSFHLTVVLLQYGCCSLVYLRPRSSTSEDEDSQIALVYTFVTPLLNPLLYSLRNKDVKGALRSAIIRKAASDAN
# Sequence of O10G7 I28V (as listed by the source, stated change not applied): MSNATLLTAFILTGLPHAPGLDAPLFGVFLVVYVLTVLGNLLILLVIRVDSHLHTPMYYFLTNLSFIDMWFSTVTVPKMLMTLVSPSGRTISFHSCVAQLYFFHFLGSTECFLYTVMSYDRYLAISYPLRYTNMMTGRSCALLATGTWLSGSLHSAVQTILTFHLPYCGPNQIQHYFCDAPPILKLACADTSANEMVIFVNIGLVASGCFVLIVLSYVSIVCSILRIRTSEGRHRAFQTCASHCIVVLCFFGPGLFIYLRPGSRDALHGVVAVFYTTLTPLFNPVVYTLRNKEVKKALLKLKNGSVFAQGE
Compound,odorant receptor agonist call [1],odorant receptor agonist call [2],odorant receptor agonist call [3],odorant receptor agonist call [4],odorant receptor agonist call [5],odorant receptor agonist call [6],odorant receptor agonist call [7],odorant receptor agonist call [8],odorant receptor agonist call [9],odorant receptor agonist call [10]
O=CC=Cc1ccccc1,active,,,,,,,,,
C=CCOC(=O)Cc1ccccc1,inactive,inactive,inactive,inactive,inactive,inactive,inactive,inactive,inactive,inactive
